According to ChEMBL document CHEMBL4373657, “Derivatives of a new heterocyclic system - pyrano[3,4-c][1,2,4]triazolo[4,3-a]pyridines: synthesis, docking analysis and neurotropic activity” (Medchemcomm, 2019):
Calls of active or inactive are those of the source. The rule behind the calls is not given here.

Legend:
Mus musculus [1] = test: Anticonvulsant activity in ip dosed mouse assessed as reduction in PTZ-induced clonic seizures administered 45 mins before PTZ stimulation; type: functional
Procedure, shortened: (§1)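 Outbred mice (18–22 g), 8 per dose. Compounds given i.p. at 10–100 mg kg–1 as a carboxymethylcellulose/Tween-80 suspension, 45 min before s.c. pentylenetetrazole 90 mg kg–1; controls received emulsifier. Endpoint was prevention of clonic seizures. ED50 was derived by Litchfield–Wilcoxon probit analysis.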

Mus musculus [2] = test: Anticonvulsant activity in mouse assessed as proportion of animals displaying reduction in PTZ-induced clonic seizures at 50 mg/kg, ip administered 45 mins before PTZ stimulation relative to control; type: functional; parameters: scale not given: the % may be the effect or the level left; procedure, shortened: as §1
Mus musculus [3] = test: Anticonvulsant activity in mouse assessed as reduction in PTZ-induced clonic seizures at 25 mg/kg, ip administered 45 mins before PTZ stimulation; type: functional, organism-based; procedure, shortened: as §1
[4] = Neurotoxicity in ip dosed mouse assessed as myorelaxation measured for 2 mins by rotarod test; type: toxicity, organism-based; conditions: in vivo
Procedure, shortened: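 Mice were placed on a corrugated rubber-coated metal rod rotating at 5 rpm, and the number staying on for 2 min was counted. TD50 was derived by Litchfield–Wilcoxon probit analysis.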

[5] = Neurotoxicity in ip dosed mouse assessed as maximum tolerated dose by rotarod test; type: toxicity, organism-based; conditions: in vivo
Procedure, shortened: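 Mice given compounds i.p. at […] to 1800 mg/kg to establish the maximal tolerated dose.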

[6] = Protection index, ratio of TD50 for neurotoxicity in ip dosed mouse to ED50 for anticonvulsant activity in ip dosed mouse; type: toxicity, organism-based; conditions: in vivo, read-out: Ratio TD50/ED50
Mus musculus [7] = test: Anticonvulsant activity in mouse assessed as MES-induced […] seizures at 10 to 100 mg/kg, ip administered 45 mins before electrical stimulation; type: functional, organism-based
Mus musculus [8] = test: Anticonvulsant activity in mouse assessed as MES-induced tonic seizures at 10 to 100 mg/kg, ip administered 45 mins before electrical stimulation; type: functional, organism-based
Procedure, shortened: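 Mice, 8 per dose. Compounds given i.p. at 10, 25, 50, 75 or 100 mg kg–1 in carboxymethylcellulose/Tween-80 suspension, 45 min before maximal electroshock (50 mA, 0.2 s, 50 imp s–1); controls received emulsifier. Endpoint was prevention of the tonic-extensor phase.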

[9] = Neurotoxicity in mouse assessed as motor coordination at 50 to 100 mg/kg, ip by rotarod test; type: toxicity, organism-based; conditions: in vivo
Procedure, shortened: (§2)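 Mice dosed i.p. at 50–100 mg kg–1; reference drugs given at effective anticonvulsant doses. Mice were placed on a corrugated rubber-coated metal rod rotating at 5 rpm, and the number staying on for 2 min was counted. TD50 was derived by Litchfield–Wilcoxon probit analysis.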

Rattus norvegicus [10] = test: Antianxiety activity in Wistar rat assessed as horizontal movement of animals at 50 mg/kg, ip measured for 5 mins by open field test; type: functional, organism-based
Procedure, shortened: (§3)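 Male Wistar rats (120–140 g), n = 8 per compound, control and reference. Single i.p. dose of 50 mg kg–1 as a suspension in methylcarboxycellulose with Tween-80; controls received emulsifier. Daytime, natural light. Over 5 min, horizontal movements, rearings (vertical movements) and cell sniffings were counted.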

Rattus norvegicus [11] = test: Antianxiety activity in Wistar rat assessed as vertical movement of animals at 50 mg/kg, ip measured for 5 mins by open field test; type: functional, organism-based; procedure, shortened: as §3
Mus musculus [12] = test: Antianxiety activity in mouse assessed as time spent in closed arms at 50 mg/kg, ip measured for 5 mins by elevated plus maze test (reference value: 278.2 secs); type: functional
Rattus norvegicus [13] = test: Antianxiety activity in Wistar rat assessed as increase in number of sniffing cell examinations at 50 mg/kg, ip measured for 5 mins by open field test; type: functional, organism-based; procedure, shortened: as §3
Mus musculus [14] = test: Sedative activity in mouse assessed as time spent in center at 50 mg/kg, ip measured for 5 mins by elevated plus maze test (reference value: 21.8 secs); type: functional
Mus musculus [15] = test: Antianxiety activity in mouse assessed as increase in time spent in open arms at 50 mg/kg, ip measured for 5 mins by elevated plus maze test; type: functional
Mus musculus [16] = test: Antidepressant activity in mouse assessed as latent period of first immobilization at 50 mg/kg, ip measured for 6 mins by forced swimming test (reference value: 92 secs); type: functional
Procedure, shortened: (§4)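 Each mouse swam in a glass container (22 cm high, 14 cm diameter) one-third filled with water, under natural light. Over 6 min, latency to first immobilization, total immobilization time and total active swimming time were recorded.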

Mus musculus [17] = test: Antidepressant activity in mouse assessed as total time of immobilization at 50 mg/kg, ip measured for 6 mins by forced swimming test (reference value: 81 secs); type: functional; procedure, shortened: as §4
Mus musculus [18] = test: Antidepressant activity in mouse assessed as total time of active swimming at 50 mg/kg, ip measured for 6 mins by forced swimming test (reference value: 282 secs); type: functional; procedure, shortened: as §4
[19] = Neurotoxicity in mouse assessed as myorelaxation at 50 to 100 mg/kg, ip measured for 2 mins by rotarod test; type: toxicity, organism-based; conditions: in vivo; procedure, shortened: as §2
Mus musculus [20] = test: Antianxiety activity in mouse assessed as decrease in number of entries into closed arms at 50 mg/kg, ip measured for 5 mins by elevated plus maze test; type: functional, organism-based

SMILES | ED50 (Mus musculus [1]) | Activity (Mus musculus [2]) | anticonvulsant activity (active/inactive) (Mus musculus [3]) | TD50 at 2 min [4] | MTD [5] | selectivity ratio [6] | Activity (Mus musculus [7]) | Activity (Mus musculus [8]) | Activity [9] | Activity (Rattus norvegicus [10]) | Activity (Rattus norvegicus [11]) | Time (Mus musculus [12]) | Activity (Rattus norvegicus [13]) | Time (Mus musculus [14]) | Time (Mus musculus [15]) | Time (Mus musculus [16]) | Time (Mus musculus [17]) | Time (Mus musculus [18]) | Activity [19] | inhibition (Mus musculus [20])
CC1(C)Cc2c(C#N)c(Nc3ccccc3)n3c(SCC(=O)N(c4ccccc4)c4ccccc4)nnc3c2CO1 | 21 mg/kg | 80% | Active | 580 mg/kg | 1250 mg/kg | 27.6 | inactive | inactive | Non-Toxic | inactive | inactive | 133 s | Active | 79 s | 88 s | 162 s | 43 s | 317 s | Non-Toxic | –
CCCCN(CCCC)C(=O)CSc1nnc2c3c(c(C#N)c(Nc4ccccc4)n12)CC(C)(C)OC3 | – | 20% | – | > 500 mg/kg | 1000 mg/kg | – | inactive | inactive | Non-Toxic | – | – | – | – | – | – | – | – | – | Non-Toxic | –
COc1cccc(NC(=O)CSc2nnc3c4c(c(C#N)c(Nc5ccc(C)cc5)n23)CC(C)(C)OC4)c1 | – | 40% | – | > 500 mg/kg | 1100 mg/kg | – | inactive | inactive | Non-Toxic | – | – | – | – | – | – | – | – | – | Non-Toxic | –
CC1(C)Cc2c(C#N)c(Nc3ccccc3)n3c(SCCCc4ccccc4)nnc3c2CO1 | 23 mg/kg | 60% | Active | 560 mg/kg | 1250 mg/kg | 24 | inactive | inactive | Non-Toxic | inactive | inactive | 223 s | Active | 67 s | 10 s | 139 s | 115 s | 245 s | Non-Toxic | Active
COc1ccc(NC(=O)CSc2nnc3c4c(c(C#N)c(Nc5ccc(C)cc5)n23)CC(C)(C)OC4)cc1 | – | 40% | – | > 500 mg/kg | 1250 mg/kg | – | inactive | inactive | Non-Toxic | – | – | – | – | – | – | – | – | – | Non-Toxic | –
CC1(C)Cc2c(C#N)c(Nc3ccccc3)n3c(SCC(=O)c4ccc(Cl)cc4)nnc3c2CO1 | – | 20% | – | > 500 mg/kg | 1150 mg/kg | – | inactive | inactive | Non-Toxic | – | – | – | – | – | – | – | – | – | Non-Toxic | –
CC1(C)Cc2c(C#N)c(Nc3ccccc3)n3c(SCC(=O)c4cccc([N+](=O)[O-])c4)nnc3c2CO1 | 36 mg/kg | 60% | Active | 490 mg/kg | 1000 mg/kg | 13.6 | inactive | inactive | Non-Toxic | inactive | inactive | 241 s | Active | 51 s | 8 s | 147 s | 84 s | 276 s | Non-Toxic | Active
Cc1ccc(Nc2c(C#N)c3c(c4nnc(SCc5ccc([N+](=O)[O-])cc5)n24)COC(C)(C)C3)cc1 | – | 40% | – | > 500 mg/kg | 1200 mg/kg | – | inactive | inactive | Non-Toxic | – | – | – | – | – | – | – | – | – | Non-Toxic | –
Cc1cccc(NC(=O)CSc2nnc3c4c(c(C#N)c(Nc5ccccc5)n23)CC(C)(C)OC4)c1 | – | 20% | – | > 500 mg/kg | 1300 mg/kg | – | inactive | inactive | Non-Toxic | – | – | – | – | – | – | – | – | – | Non-Toxic | –
CCOC(=O)C(Sc1nnc2c3c(c(C#N)c(Nc4ccccc4)n12)CC(C)(C)OC3)c1ccccc1 (configuration not stated) | 44 mg/kg | 60% | Active | 520 mg/kg | 1200 mg/kg | 11.8 | inactive | inactive | Non-Toxic | inactive | inactive | 199 s | Active | 95 s | 6 s | 156 s | 76 s | 284 s | Non-Toxic | –
Cc1ccc(Nc2c(C#N)c3c(c4nnc(SCC(=O)c5ccc([N+](=O)[O-])cc5)n24)COC(C)(C)C3)cc1 | – | 40% | – | > 500 mg/kg | 1250 mg/kg | – | inactive | inactive | Non-Toxic | – | – | – | – | – | – | – | – | – | Non-Toxic | –
CC1(C)Cc2c(C#N)c(Nc3ccccc3)n3c(SCC(=O)Nc4ccc(Cl)c(Cl)c4)nnc3c2CO1 | – | 20% | – | > 500 mg/kg | 1150 mg/kg | – | inactive | inactive | Non-Toxic | – | – | – | – | – | – | – | – | – | Non-Toxic | –
CC1(C)Cc2c(C#N)c(Nc3ccccc3)n3c(SCC(=O)c4ccc([N+](=O)[O-])cc4)nnc3c2CO1 | – | 40% | – | > 520 mg/kg | 1250 mg/kg | – | inactive | inactive | Non-Toxic | – | – | – | – | – | – | – | – | – | Non-Toxic | –
COc1ccc(CSc2nnc3c4c(c(C#N)c(Nc5ccc(C)cc5)n23)CC(C)(C)OC4)cc1 | 44 mg/kg | 60% | Active | 600 mg/kg | 1500 mg/kg | 13.6 | inactive | inactive | Non-Toxic | inactive | inactive | 200.6 s | Active | 88 s | 11.4 s | 158 s | 71 s | 289 s | Non-Toxic | –
Cc1ccc(Nc2c(C#N)c3c(c4nnc(SCc5ccccc5Cl)n24)COC(C)(C)C3)cc1 | – | 40% | – | > 500 mg/kg | 1350 mg/kg | – | inactive | inactive | Non-Toxic | – | – | – | – | – | – | – | – | – | Non-Toxic | –
